Measured values reported in ChEMBL document CHEMBL4251662, “Alkyl indole-based cannabinoid type 2 receptor tools: Exploration of linker and fluorophore attachment” (Eur J Med Chem, 2018).
Activity calls are given as the source filed them. No cut-off for these calls is given here.

What was measured:
Cannabinoid receptor 1 [1] = target: T1, Cannabinoid receptor 1 (Homo sapiens, UniProt P21554); test: Displacement of [3H]CP55,940 from N-terminal HA-tagged human CB1 receptor expressed in HEK293 cell membranes after 1 hr by microbeta scintillation counting method
T1 sequence (P21554 whole entry): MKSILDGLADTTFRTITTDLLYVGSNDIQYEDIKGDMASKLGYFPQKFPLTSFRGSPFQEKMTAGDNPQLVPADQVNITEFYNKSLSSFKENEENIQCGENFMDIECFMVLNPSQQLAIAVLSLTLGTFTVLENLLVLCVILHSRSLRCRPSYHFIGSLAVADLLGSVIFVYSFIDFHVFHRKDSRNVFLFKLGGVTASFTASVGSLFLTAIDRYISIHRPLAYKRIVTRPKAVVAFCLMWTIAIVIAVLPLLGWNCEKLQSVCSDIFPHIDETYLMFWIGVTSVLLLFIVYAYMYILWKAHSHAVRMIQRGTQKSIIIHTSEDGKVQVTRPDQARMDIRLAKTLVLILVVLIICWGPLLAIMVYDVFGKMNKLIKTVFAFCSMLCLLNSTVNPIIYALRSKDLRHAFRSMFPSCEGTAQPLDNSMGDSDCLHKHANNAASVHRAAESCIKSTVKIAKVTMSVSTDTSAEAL

Cannabinoid receptor 2 [2] = target: T2, Cannabinoid receptor 2 (Homo sapiens, UniProt P34972); test: Displacement of [3H]CP55,940 from N-terminal HA-tagged human CB2 receptor expressed in HEK293 cell membranes after 1 hr by microbeta scintillation counting method
T2 sequence (P34972 whole entry): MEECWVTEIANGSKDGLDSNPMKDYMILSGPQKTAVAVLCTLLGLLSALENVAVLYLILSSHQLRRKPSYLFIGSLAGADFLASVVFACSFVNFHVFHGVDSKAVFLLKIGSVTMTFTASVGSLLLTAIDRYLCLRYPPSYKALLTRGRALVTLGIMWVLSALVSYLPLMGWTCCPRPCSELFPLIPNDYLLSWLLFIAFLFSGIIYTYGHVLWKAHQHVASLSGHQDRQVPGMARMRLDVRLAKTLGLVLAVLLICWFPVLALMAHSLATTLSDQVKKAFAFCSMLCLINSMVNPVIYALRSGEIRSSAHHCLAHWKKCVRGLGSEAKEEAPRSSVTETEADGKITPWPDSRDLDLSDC

Cannabinoid receptor 1 [3] = target: T1, Cannabinoid receptor 1; test: Displacement of [3H]CP55,940 from N-terminal HA-tagged human CB1 receptor expressed in HEK293 cell membranes at 10 uM after 1 hr by microbeta scintillation counting method relative to control
Summary of the method: (§1)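 Single-point competition screen against [3H]CP55,940 in HEK293 cells over-expressing 3HA-tagged hCB2 or hCB1. Compounds giving more than 50% displacement went on to full concentration-response curves.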

Cannabinoid receptor 2 [4] = target: T2, Cannabinoid receptor 2; test: Displacement of [3H]CP55,940 from N-terminal HA-tagged human CB2 receptor expressed in HEK293 cell membranes at 10 uM after 1 hr by microbeta scintillation counting method relative to control; summary of the method: as §1
HEK293 [5] = test: Effect on forskolin-stimulated cAMP level in HEK293 cells at 1 uM by BRET assay relative to control; assay type: ADME, cell-based; conditions: human, hek293, 1 µM
Summary of the method: (§2)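 Wild-type HEK293 cells lacking transfected receptor, tested at 10 µM and 1 µM. Forskolin-stimulated cAMP measured by BRET as a check that responses are receptor-mediated.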

Cannabinoid receptor 2 [6] = target: T2, Cannabinoid receptor 2; test: Agonist activity at N-terminal HA-tagged human CB2 receptor expressed in HEK293 cells transfected with YFP-Epac-RLuc assessed as decrease in forskolin-stimulated cAMP level by BRET assay relative to control; assay type: functional, cell-based
Summary of the method: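 BRET cAMP biosensor read-out in HEK293 cells expressing HA-tagged human CB1 or CB2, with forskolin stimulation (5 µM). Concentration-response curves; area-under-curve values normalised to forskolin alone = 100% and basal = 0%. EC50 taken for agonists and IC50 for inverse agonists. Mean of at least three independent experiments, each point in duplicate.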

Cannabinoid receptor 2 [7] = target: T2, Cannabinoid receptor 2; test: Agonist activity at N-terminal HA-tagged human CB2 receptor expressed in HEK293 cells transfected with YFP-Epac-RLuc assessed as decrease in forskolin-stimulated cAMP level at 10 uM by BRET assay; assay type: functional, cell-based
Summary of the method: (§3)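 Single-concentration screen at 10 µM in CB receptor-expressing HEK293 cells, run with and without CP55,940 as reference agonist. Forskolin-stimulated cAMP read by BRET biosensor. A fall in cAMP is scored as agonism and a rise as inverse agonism.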

Cannabinoid receptor 1 [8] = target: T1, Cannabinoid receptor 1; test: Agonist activity at N-terminal HA-tagged human CB1 receptor expressed in HEK293 cells transfected with YFP-Epac-RLuc assessed as decrease in forskolin-stimulated cAMP level at 10 uM by BRET assay; assay type: functional, cell-based; summary of the method: as §3
HEK293 [9] = test: Effect on forskolin-stimulated cAMP level in HEK293 cells at 10 uM by BRET assay relative to control; assay type: ADME, cell-based; conditions: human, hek293, 10 µM; summary of the method: as §2

Structure (SMILES) | Ki (Cannabinoid receptor 2 [2]; read-out: Ki) | inhibition (Cannabinoid receptor 1 [3]) | inhibition (Cannabinoid receptor 2 [4]) | further results
COc1ccc(C(=O)c2cn(CCN3CCOCC3)c3ccc(OCCCCCCC(=O)NCCOCCOCCNC(=O)CCCCCNC(=O)COc4ccc(/C=C/C5=[N+]6C(=Cc7ccc(-c8cccs8)n7[B-]6(F)F)C=C5)cc4)cc23)cc1 | > 10 µM | – | – | Ki (Cannabinoid receptor 1 [1]; read-out: Ki): > 10 µM
O=C(CCCCCNC(=O)COc1ccc(/C=C/C2=[N+]3C(=Cc4ccc(-c5cccs5)n4[B-]3(F)F)C=C2)cc1)NCCOCCOCCNC(=O)COc1ccc2c(c1)c(C(=O)c1cccc3ccccc13)cn2CCN1CCOCC1 | > 10 µM | – | – | –
NCCOCCOCCNC(=O)COc1ccc2c(c1)c(C(=O)c1cccc3ccccc13)cn2CCN1CCOCC1 | > 10 µM | > 50% | > 50% | –
COc1ccc(C(=O)c2cn(CC3CCOCC3)c3ccc(OCCOCCOCCOCCNC(C)=O)cc23)cc1 | > 10 µM | – | > 50% | Ki (Cannabinoid receptor 1 [1]; hek293): Not Active
CC(C)(NC(=O)COc1ccc2c(c1)c(C(=O)c1cccc3ccccc13)cn2CCN1CCOCC1)C(=O)NC(C)(C)C(=O)NCCNC(=O)CCCCCNC(=O)COc1ccc(/C=C/C2=[N+]3C(=Cc4ccc(-c5cccs5)n4[B-]3(F)F)C=C2)cc1 | > 10 µM | – | – | –
NCCCCCCCCNC(=O)COc1ccc2c(c1)c(C(=O)c1cccc3ccccc13)cn2CCN1CCOCC1 | > 10 µM | > 50% | > 50% | –
O=C(O)COc1ccc2c(c1)c(C(=O)c1cccc3ccccc13)cn2CCN1CCOCC1 | > 10 µM | > 50% | > 50% | Ki (Cannabinoid receptor 1 [1]; read-out: Ki): > 10 µM
COc1ccc(C(=O)c2cn(CCN3CCOCC3)c3ccc(OCC(=O)O)cc23)cc1 | > 10 µM | > 50% | > 50% | Ki (Cannabinoid receptor 1 [1]; read-out: Ki): > 10 µM
COc1ccc(C(=O)c2cn(CCN3CCOCC3)c3ccc(OCC(=O)NCCCCCCCCNC(=O)CCCCCNC(=O)COc4ccc(/C=C/C5=[N+]6C(=Cc7ccc(-c8cccs8)n7[B-]6(F)F)C=C5)cc4)cc23)cc1 | – | – | – | Ki (Cannabinoid receptor 2 [2]; hek293): Not Active
COc1ccc(C(=O)c2cn(CCN3CCOCC3)c3cc(O)ccc23)cc1 | > 10 µM | – | > 50% | Ki (Cannabinoid receptor 1 [1]; hek293): Not Active
COc1ccc(C(=O)c2cn(CCN3CCOCC3)c3ccc(OCCCCC(=O)NCCOCCOCCNC(=O)CCCCCNC(=O)COc4ccc(/C=C/C5=[N+]6C(=Cc7ccc(-c8cccs8)n7[B-]6(F)F)C=C5)cc4)cc23)cc1 | > 10 µM | – | – | Ki (Cannabinoid receptor 1 [1]; read-out: Ki): > 10 µM
COc1ccc(C(=O)c2cn(CC3CCOCC3)c3ccc(OCC(=O)N[C@@H](C)C(=O)N[C@@H](C)C(=O)NCCN)cc23)cc1 | – | > 50% | – | Ki (Cannabinoid receptor 2 [2]; hek293): Not Active
COc1ccc(C(=O)c2cn(CCN3CCOCC3)c3ccc(OCC(=O)NCCOCCOCCNC(=O)CCCCCNC(=O)COc4ccc(/C=C/C5=[N+]6C(=Cc7ccc(-c8cccs8)n7[B-]6(F)F)C=C5)cc4)cc23)cc1 | > 10 µM | – | – | –
COc1ccc(C(=O)c2cn(CCN3CCOCC3)c3ccc(OCC(=O)NCCOCCOCCNC(C)=O)cc23)cc1 | > 10 µM | > 50% | > 50% | –
COc1ccc(C(=O)c2cn(CCN3CCOCC3)c3ccc(OCC(=O)N[C@@H](C)C(=O)N[C@@H](C)C(=O)NCCN)cc23)cc1 | – | > 50% | – | Ki (Cannabinoid receptor 2 [2]; hek293): Not Active
CCCCCCC(C)(C)c1ccc([C@@H]2C[C@H](O)CC[C@H]2CCCO)c(O)c1 [CP-55940] | – | – | – | Activity (HEK293 [5]): 99.2%; Emax (Cannabinoid receptor 2 [6]): 41%; Activity (Cannabinoid receptor 2 [7]): Active; Activity (Cannabinoid receptor 1 [8]): Active; Activity (HEK293 [9]): 98%
COc1ccc(C(=O)c2cn(CCN3CCOCC3)c3ccc(OCC(=O)NC(C)(C)C(=O)NC(C)(C)C(=O)NCCNC(=O)CCCCCNC(=O)COc4ccc(/C=C/C5=[N+]6C(=Cc7ccc(-c8cccs8)n7[B-]6(F)F)C=C5)cc4)cc23)cc1 | > 10 µM | – | – | –
O=C(CCCCCNC(=O)COc1ccc(/C=C/C2=[N+]3C(=Cc4ccc(-c5cccs5)n4[B-]3(F)F)C=C2)cc1)NCCCCCCCCNC(=O)COc1ccc2c(c1)c(C(=O)c1cccc3ccccc13)cn2CCN1CCOCC1 | – | – | – | Ki (Cannabinoid receptor 2 [2]; hek293): Not Active
COc1ccc(C(=O)c2cn(CC3CCOC3)c3ccc(O)cc23)cc1 (stereo not given) | > 10 µM | – | > 50% | Ki (Cannabinoid receptor 1 [1]; hek293): Not Active
C[C@H](NC(=O)COc1ccc2c(c1)c(C(=O)c1cccc3ccccc13)cn2CCN1CCOCC1)C(=O)N[C@@H](C)C(=O)NCCN | – | > 50% | – | Ki (Cannabinoid receptor 2 [2]; hek293): Not Active
COc1ccc(C(=O)c2cn(CC3CCOCC3)c3c(OCCCCC(=O)NCCOCCOCCNC(C)=O)cccc23)cc1 | > 10 µM | > 50% | > 50% | Ki (Cannabinoid receptor 1 [1]; read-out: Ki): > 10 µM
Cc1c(C(=O)c2cccc3ccccc23)c2cccc3c2n1[C@H](CN1CCOCC1)CO3 [WIN-552122] | – | – | – | Activity (HEK293 [5]): 96.1%; Activity (HEK293 [9]): 102.6%
COc1ccc(C(=O)c2cn(CCN3CCOCC3)c3ccc(OCC(=O)NCCCCCCCCN)cc23)cc1 | > 10 µM | > 50% | > 50% | –
COc1ccc(C(=O)c2cn(CC3CCOCC3)c3ccc(OCC(=O)NC(C)(C)C(=O)NC(C)(C)C(=O)NCCNC(=O)CCCCCNC(=O)COc4ccc(/C=C/C5=[N+]6C(=Cc7ccc(-c8cccs8)n7[B-]6(F)F)C=C5)cc4)cc23)cc1 | > 10 µM | – | – | –
COc1ccc(C(=O)c2cn(CCN3CCOCC3)c3ccc(OCC(=O)NCCOCCOCCN)cc23)cc1 | > 10 µM | > 50% | > 50% | –
